Assay results taken from ChEMBL document CHEMBL1759881, “Synthesis and anti-inflammatory activity of ent-kaurene derivatives” (Eur J Med Chem, 2011).
Calls of active or inactive are those of the source. The calls are words filed in the database; no cut-off is given here.

Tests used:
[1] = system: RAW264.7; assay: Antiinflammatory activity in mouse RAW264.7 cells assessed as inhibition of LPS-induced NOS2 mRNA expression pretreated at 5 uM for 15 mins before LPS challenge measured after 4 hrs by RT-PCR analysis; assay type: functional, cell-based
Procedure, shortened: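 Macrophages pre-incubated 15 min with compound, then LPS 250 ng/ml for 4 h. NOS-2 mRNA measured by real-time quantitative PCR, samples in duplicate, normalized to housekeeping gene 36B4 (acidic ribosomal phosphoprotein P0). Fold induction taken from average replicate values. Means ± S.D. of three independent experiments in triplicate; Student's unpaired t test vs LPS.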

[2] = Cytotoxicity against LPS-stimulated mouse RAW264.7 cells assessed as cell viability at 1 to 25 uM pretreated for 15 mins before LPS challenge measured after 24 hrs by MTT assay; assay type: cell-based; conditions: LPS-stimulated RAW264.7 cells, read-out: Activity
Procedure, shortened: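 RAW 264.7 cells plated at 10⁵ cells/well, treated with compound at 1–25 in the presence of LPS 250 ng/ml for 24 h. MTT then added for 4 h at 37 °C, formazan extracted in DMSO, absorbance read at 540 nm. Viability expressed relative to untreated controls. Triplicate wells, at least three independent experiments.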

[3] = system: RAW264.7; assay: Antiinflammatory activity in mouse RAW264.7 cells assessed as inhibition of LPS-induced IL-1alpha production at 5 uM pretreated for 15 mins before LPS challenge measured after 24 hrs by ELISA; assay type: functional, cell-based
Procedure, shortened: (§1)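 RAW 264.7 macrophages pre-incubated 15 min with compound or left untreated, then LPS 250 ng/ml for 24 h. IL-6, IL-1, TNF and IFN measured in supernatant by ELISA. Means ± S.D. of three independent experiments run in triplicate.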

[4] = system: RAW264.7; assay: Inhibition of NF-kappaB activation in LPS-stimulated mouse RAW264.7 cells assessed as IkappaBalpha degradation pretreated at 5 uM for 15 mins before LPS challenge measured after 24 hrs by Western blotting; assay type: cell-based
[5] = system: RAW264.7; assay: Antiinflammatory activity in mouse RAW264.7 cells assessed as inhibition of LPS-induced nitric oxide release pretreated for 15 mins before LPS challenge measured after 24 hrs by Griess method; assay type: functional, cell-based
Procedure, shortened: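 RAW 264.7 cells pre-incubated 15 min with compound (1–25 range in the table; 1, 5, 10, 25, 50 for dose-response) or DMSO vehicle, then LPS 250 ng/ml for 24 h. Nitrite in supernatant measured by Griess reagent, absorbance at 548 nm against NaNO2 standard. IC50 is the concentration giving 50% inhibition of NO release. Means ± SD of three independent experiments in triplicate.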

[6] = system: RAW264.7; assay: Antiinflammatory activity in mouse RAW264.7 cells assessed as inhibition of LPS-induced IFN-gamma production at 5 uM pretreated for 15 mins before LPS challenge measured after 24 hrs by ELISA; assay type: functional, cell-based; procedure, shortened: as §1
[7] = system: RAW264.7; assay: Antiinflammatory activity in mouse RAW264.7 cells assessed as inhibition of LPS-induced NOS2 protein expression pretreated at 5 uM for 15 mins before LPS challenge measured after 24 hrs by Western blotting; assay type: functional, cell-based
Procedure, shortened: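 Macrophages pre-incubated 15 min with compound, then LPS 250 ng/ml for 24 h. NOS-2 protein detected by Western blot with β-actin as loading control. A representative of three experiments is shown.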

[8] = system: RAW264.7; assay: Antiinflammatory activity in mouse RAW264.7 cells assessed as inhibition of LPS-induced TNFalpha production at 5 uM pretreated for 15 mins before LPS challenge measured after 24 hrs by ELISA; assay type: functional, cell-based; procedure, shortened: as §1
[9] = system: RAW264.7; assay: Cytotoxicity against LPS-stimulated mouse RAW264.7 cells assessed as cell viability at 1 to 50 uM pretreated for 15 mins before LPS challenge measured after 24 hrs by MTT assay; assay type: cell-based; conditions: raw264.7, 24 h
Procedure, shortened: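 RAW 264.7 cells pre-treated 15 min with compound (1, 5, 10, 25, 50), then LPS 250 ng/ml for 24 h. Viability by MTT: 4 h at 37 °C, formazan dissolved in DMSO, absorbance 540 nm, relative to untreated control. Triplicate; means ± S.D. of three experiments.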

[10] = system: RAW264.7; assay: Antiinflammatory activity in mouse RAW264.7 cells assessed as inhibition of LPS-induced IL-6 production at 5 uM pretreated for 15 mins before LPS challenge measured after 24 hrs by ELISA; assay type: functional, cell-based; procedure, shortened: as §1

| IC50 [5] | SMILES | Activity [1] | viability at 24 h, up to 25 µM [2] | Activity [3] | Activity [4] | inhibition [5] | Activity [6] | Activity [7] | Activity [8] | Activity [9] | Activity [10] |
| --- | --- | --- | --- | --- | --- | --- | --- | --- | --- | --- | --- |
| 7 µM | C[C@@]12CCC[C@@](C)(C(=O)OC[Si](C)(C)C)[C@H]1CC[C@@]1(CC(=O)O)CCCC[C@H]12 | Active | 95% | Active | Active | Dose-dependent effect | Active | Active | Active | Non-toxic | Active |
| > 25 µM | COC(=O)[C@]1(C)CCC[C@@]2(C)[C@@H]3CC[C@@H]4C[C@@]3(CC[C@@H]21)C(=O)[C@@]41CCN=N1 | – | 48% | – | – | – | – | – | – | – | – |

Second part, the compound before the results:

| SMILES | IC50 [5] | Activity [1] | viability at 24 h, up to 25 µM [2] | Activity [3] | Activity [4] | inhibition [5] | Activity [6] | Activity [7] | Activity [8] | Activity [9] | Activity [10] |
| --- | --- | --- | --- | --- | --- | --- | --- | --- | --- | --- | --- |
| C=C1[C@H]2CC3=C([C@H](C2)[C@@H]1O)[C@]1(C)CCC[C@@](C)(C(=O)OC)[C@H]1CC3 | > 25 µM | – | 30% | – | – | – | – | – | – | – | – |
| C[C@@]12CCC[C@@](C)(C(=O)OCc3ccccc3)[C@H]1CC[C@@]1(CC(=O)O)CCCC[C@H]12 | 7 µM | Active | 95% | Active | Active | Dose-dependent effect | Active | Active | Active | Non-toxic | Active |
| COC(=O)[C@]1(C)CCC[C@@]2(C)[C@@H]3CC[C@@H]4C[C@@]3(CC[C@@H]21)C[C@]4(C)O | 25 µM | – | 52% | – | – | – | – | – | – | – | – |
